Assays:
[1] = test system: CEM-SS; test: The compound was tested for anti HIV activity in CEM-SS cell lines; type: functional, cell-based; settings: Homo sapiens
How it was run: (§1)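 Run at NCI in the CEM-SS T4 lymphocyte line. The agent was dissolved in DMSO, diluted 1:100 in medium, then serially diluted in half-log10 steps, giving a 1:200 final compound dilution. Cells were added, followed shortly by HIV-1, and incubated for 6 days at 37 °C in 5% CO2. Viable cells were read by XTT formazan spectrophotometry, with microscopic confirmation. Drug-treated infected wells were compared against drug-treated uninfected (toxicity) wells and untreated controls.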

[2] = Therapeutic index value of the cpmpound against CEM-SS cells; type: cell-based; settings: human, read-out: Therapeutic index; how it was run: as §1
[3] = test system: Human immunodeficiency virus 1; test: Antiviral activity against HIV-1 in H9 lymphocytes.; type: functional, organism-based
[4] = test system: Human immunodeficiency virus 1; test: Anti-HIV activity in H9 lymphocytes.; type: functional, organism-based
[5] = Therapeutic index in H9 lymphocytes.; type: cell-based; settings: human, read-out: Therapeutic index
[6] = test system: CEM-SS; test: The compound was tested for anti HIV activity in CEM-SS cell lines; Inactive; type: functional, cell-based, Homo sapiens; how it was run: as §1
[7] = Therapeutic index value of the cpmpound against CEM-SS cells; Inactive; type: cell-based; settings: human; how it was run: as §1
[8] = test system: H9; test: The compound was tested for anti HIV activity in H9 lymphocytes; No suppression; type: functional, cell-based, Homo sapiens
[9] = Therapeutic index value against H9 lymphocytes; No suppression; type: cell-based; settings: human

SMILES | EC50 [1] [µM] | IC50 [1] [µM] | selectivity ratio [2] | EC50 [3] [nM] | IC50 ([4]; Human immunodeficiency virus 1) [µM] | selectivity ratio [5] | EC50 [6] | Therapeutic index [7] | EC50 [8] | Therapeutic index [9] | IC50 [4] [µM]
CC1(C)Oc2ccc3ccc(=O)oc3c2[C@@H](OC(=O)C23CCC(C)(C(=O)O2)C3(C)C)[C@H]1OC(=O)C12CCC(C)(C(=O)O1)C2(C)C (stereo partly drawn) | 0.26 | 26 | 100 | 0.256 | 35 | 137000 | – | – | – | – | –
Cc1cc2ccc3c(c2oc1=O)[C@@H](OC(=O)C12CCC(C)(C(=O)O1)C2(C)C)[C@@H](OC(=O)C12CCC(C)(C(=O)O1)C2(C)C)C(C)(C)O3 (stereo partly drawn) | 0.213 | > 12.5 | > 58.7 | 0.0525 | > 113 | > 2.15e+06 | – | – | – | – | –
Cc1cc2ccc(=O)oc2c2c1OC(C)(C)[C@H](OC(=O)C13CCC(C)(C(=O)O1)C3(C)C)[C@@H]2OC(=O)C12CCC(C)(C(=O)O1)C2(C)C (stereo partly drawn) | 0.376 | > 200 | > 532 | 151 | 33 | 218 | – | – | – | – | –
Cc1cc2c(c3oc(=O)ccc13)[C@@H](OC(=O)C13CCC(C)(C(=O)O1)C3(C)C)[C@@H](OC(=O)C13CCC(C)(C(=O)O1)C3(C)C)C(C)(C)O2 (stereo partly drawn) | 0.0635 | > 200 | > 3150 | 0.000239 | > 95 | > 3.97e+08 | – | – | – | – | –
COc1cc2c(c3oc(=O)ccc13)[C@@H](OC(=O)C13CCC(C)(C(=O)O1)C3(C)C)[C@@H](OC(=O)C13CCC(C)(C(=O)O1)C3(C)C)C(C)(C)O2 (stereo partly drawn) | 0.128 | > 200 | > 1560 | 0.192 | > 153 | > 797000 | – | – | – | – | –
COc1cc(=O)oc2c3c(ccc12)OC(C)(C)[C@H](OC(=O)C12CCC(C)(C(=O)O1)C2(C)C)[C@@H]3OC(=O)C12CCC(C)(C(=O)O1)C2(C)C (stereo partly drawn) | 0.125 | > 200 | > 1600 | 2.99 | > 153 | > 51200 | – | – | – | – | –
COc1cc2ccc(=O)oc2c2c1OC(C)(C)[C@H](OC(=O)C13CCC(C)(C(=O)O1)C3(C)C)[C@@H]2OC(=O)C12CCC(C)(C(=O)O1)C2(C)C (stereo partly drawn) | – | > 200 | – | 15800 | > 153 | > 9.68 | Not Active | Not Active | – | – | –
CC(=O)O[C@@H]1[C@H](OC(=O)C23CCC(C)(C(=O)O2)C3(C)C)c2c(ccc3c(C)cc(=O)oc23)OC1(C)C (stereo partly drawn) | – | – | – | 55.2 | 123 | 2230 | – | – | – | – | –
CCCc1cc(=O)oc2c3c(ccc12)OC(C)(C)[C@H](OC(=O)C12CCC(C)(C(=O)O1)C2(C)C)[C@@H]3OC(=O)C12CCC(C)(C(=O)O1)C2(C)C (stereo partly drawn) | 0.763 | > 200 | > 262 | 17.5 | > 151 | > 8630 | – | – | – | – | –
Cc1cc(=O)oc2c3c(ccc12)OC(C)(C)[C@H](OC(=O)Nc1cccc2ccccc12)[C@@H]3OC(=O)Nc1cccc2ccccc12 | – | – | – | – | 98 | – | – | – | Not Active | Not Active | –
CC(C)c1cc(=O)oc2c3c(ccc12)OC(C)(C)[C@H](OC(=O)C12CCC(C)(C(=O)O1)C2(C)C)[C@@H]3OC(=O)C12CCC(C)(C(=O)O1)C2(C)C (stereo partly drawn) | 0.584 | > 128 | > 219 | 31.5 | > 151 | > 4790 | – | – | – | – | –
Cc1cc(=O)oc2c3c(ccc12)OC(C)(C)[C@H](OC(=O)c1cccc(Br)c1)[C@@H]3OC(=O)c1cccc(Br)c1 | – | – | – | – | > 91.6 | – | – | – | Not Active | Not Active | –
CC1(C)Oc2ccc3c(-c4ccccc4)cc(=O)oc3c2[C@@H](OC(=O)C23CCC(C)(C(=O)O2)C3(C)C)[C@H]1OC(=O)C12CCC(C)(C(=O)O1)C2(C)C (stereo partly drawn) | – | – | – | 120 | > 143 | > 1190 | – | – | – | – | –
Cc1cc(=O)oc2c3c(ccc12)OC(C)(C)[C@H](OC(=O)C12CCC(C)(C(=O)O1)C2(C)C)[C@@H]3OC(=O)C12CC3CC(CC(C3)C1)C2 (stereo partly drawn) | – | – | – | 600 | 21.3 | 35.5 | – | – | – | – | –
COc1cc2ccc3c(c2oc1=O)[C@@H](OC(=O)C12CCC(C)(C(=O)O1)C2(C)C)[C@@H](OC(=O)C12CCC(C)(C(=O)O1)C2(C)C)C(C)(C)O3 (stereo partly drawn) | 0.494 | 16.8 | 34 | 2.38 | > 153 | > 64300 | – | – | – | – | –
CC1(C)Oc2ccc3c(C(F)(F)F)cc(=O)oc3c2[C@@H](OC(=O)C23CCC(C)(C(=O)O2)C3(C)C)[C@H]1OC(=O)C12CCC(C)(C(=O)O1)C2(C)C (stereo partly drawn) | – | – | – | 1810 | > 145 | > 80.1 | – | – | – | – | –
CC(=O)O[C@@H]1[C@H](OC(=O)C23CC4CC(CC(C4)C2)C3)c2c(ccc3c(C)cc(=O)oc23)OC1(C)C | – | – | – | 1140 | 19 | 16.7 | – | – | – | – | –
Cc1cc(=O)oc2c3c(ccc12)OC(C)(C)[C@H](OC(=O)CC(C)C)[C@@H]3OC(=O)CC(C)C | – | – | – | – | 42 | – | – | – | Not Active | Not Active | –
CC(=O)O[C@@H]1c2c(ccc3c(C)cc(=O)oc23)OC(C)(C)[C@@H]1OC(C)=O | – | – | – | 83100 | 171 | 2.06 | – | – | – | – | –
Cc1cc(=O)oc2c3c(ccc12)OC(C)(C)[C@H](O)[C@@H]3OC(=O)C12CCC(C)(C(=O)O1)C2(C)C (stereo partly drawn) | – | – | – | – | > 219 | – | – | – | – | – | –
Cc1cc(=O)oc2c3c(ccc12)OC(C)(C)[C@H](O)[C@@H]3OC(=O)C12CC3CC(CC(C3)C1)C2 | – | – | – | – | 43.2 | – | – | – | Not Active | Not Active | –
Cc1cc(=O)oc2c3c(ccc12)OC(C)(C)[C@H](OC(=O)C12CCC(C)(C(=O)O1)C2(C)C)[C@@H]3OC(=O)C12CCC(C)(C(=O)O1)C2(C)C (stereo in doubt; 8) | 0.0635 | > 200 | > 3150 | – | > 126 | – | – | – | – | – | –
Cc1cc(=O)oc2c3c(ccc12)OC(C)(C)[C@H](OC(=O)C12CCC(C)(C(=O)O1)C2(C)C)[C@@H]3OC(=O)C12CCC(C)(C(=O)O1)C2(C)C (stereo in doubt; 19) | – | – | – | – | – | – | – | – | – | – | > 157
Cc1cc(=O)oc2c3c(ccc12)OC(C)(C)[C@H](OS(=O)(=O)CC12CCC(CC1=O)C2(C)C)[C@@H]3O (stereo in doubt; 22) | – | – | – | – | – | – | – | – | – | – | 42
Cc1cc(=O)oc2c3c(ccc12)OC(C)(C)[C@H](OS(=O)(=O)CC12CCC(CC1=O)C2(C)C)[C@@H]3O (stereo in doubt; 23) | – | – | – | – | 45 | – | – | – | Not Active | Not Active | –
Cc1cn([C@H]2C[C@H](N=[N+]=[N-])[C@@H](CO)O2)c(=O)[nH]c1=O [ZIDOVUDINE] | 0.0038 | > 1 | – | 4500 | – | – | – | – | – | – | –

Source: ChEMBL document CHEMBL1132174, “Anti-AIDS agents. 37. Synthesis and structure-activity relationships of (3'R,4'R)-(+)-cis-khellactone derivatives as novel potent anti-HIV agents” (J Med Chem, 1999)
